Assay results: the EternaBench riboswitch data

Test system: MS2 coat protein
Assay: apparent Kd, MS2 coat protein; higher = weaker binding; RNA-MaP array; FMN 200 µM where present
Procedure, shortened: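 Apparent Kd: the median of filtered binding-curve fits from single clusters. Designs were transcribed on Illumina sequencing-chip clusters by stalled E. coli RNA polymerase and titrated with SNAP-549-labelled MS2 coat protein from 0.7 or 1.5 nM, doubling to 3 µM, in 100 mM Tris-HCl pH 7.5, 80 mM KCl, 4 mM MgCl2, BSA, DTT, yeast tRNA and Tween-20. Each series ran without and then with constant ligand, and green signal was normalised to red-channel RNA signal and control-cluster median Fmax.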

[1] = designed as: OFF switch for flavin mononucleotide, no ligand
[2] = ligand present: flavin mononucleotide, designed as: OFF switch for flavin mononucleotide
[3] = designed as: ON switch for flavin mononucleotide, no ligand
[4] = ligand present: flavin mononucleotide, designed as: ON switch for flavin mononucleotide

| Sequence | apparent Kd [1] [nM] | apparent Kd [2] [nM] | apparent Kd [3] [nM] | apparent Kd [4] [nM] |
| --- | --- | --- | --- | --- |
| CCUAUGUGAGGAUAUGGUGUUGGCCACAAGGAAAAGCUCCUCCAGAAGGCACAUGAGGAUCACCCAUGUCGUGG | 21.5 | 115 |  |  |
| CCUCAACAGUAGGAUAUCAUAAAACUAUUGUGAUGAGAAGGACUGACAUGAGGAUCACCCAUGUUAACGUGAUA | 19.6 | 30.5 |  |  |
| CCUCAACAGUAGGAUAUCAUCAAACUAUUGUGAUGAGAAGGACUGACAUGAGGAUCACCCAUGUUGACGUGAUA | 63.4 | 51.7 |  |  |
| CCUCAUGGUCGAGGAUAUAUAACGUGGAACGUAAUAGAAGGCGACAUGAGGAUCACCCAUGUAGCGUCCACUGGAGUCGCGCGG | 119 | 62.2 |  |  |
| CCUCCACAUGAGGAUCACCCAUGUCAGGAUAUCGUGCGCGCGUUUUCGGUCUUUCGCGCGAGAAGGGACGACUG | 30.3 | 30.9 |  |  |
| CCUCCACAUGAGGAUCACCCAUGUCAGGAUAUCGUGUGCGCGUUUUCGGUCUUUCGUGCGAGAAGGGACGUCUG | 36.9 | 35 |  |  |
| CCUCCCUGAGGAUAUCCACCCUCAUACAUGAGGAUCACCCAUGUUCAUCCCUGAGUACCCGGAGAAGGCAGAUUUC | 168 | 148 |  |  |
| CCUCGUUGGGAGGAUAUCCUUUUGGUUGGAGGAGGAGAAGGCUCGACAUGAGGAUCACCCAUGUGGGAUUUCCU | 74.8 | 211 |  |  |
| CCUCUACAUGAGGAUCACCCAUGUGAGGAUAUCAAAGCCAGAGCGGAUCUCCGGCCCAUGAGAAGGUGCAUGGA | 19.8 | 70.8 |  |  |
| CCUGCACAUGAGGAUCACCCAUGUCAGGAUAUCUCGCCGUGAAGAGCAACACGGUAUUAGAGAAGGGACACGGG | 25.1 | 23.3 |  |  |
| CCUGCGGACAAAGGAUAUUGCGGUGGCCGGCUCAGUAAAUCUAGCCAACAUGAGGAUCACCCAUGUAAGAAGGUUGCCGUUGGU | 19.1 | 35.1 |  |  |
| CCUGGAUCAUGAGGAUAUGGCACCUUAUUGGUGCCAGAAGGCAUGUCUUUUGACAUGAGGAUCACCCAUGUAAUAAAUUCCAGG |  |  | 933 | 131 |
| CCUUCACAUGAGGAUCACCCAUGUCAGGAUAUCUCAGUGCAUCCACACGGACGCAUCAAGAGAAGGGACAAAAC | 46.4 | 53.6 |  |  |
| CCUUCAGCGAACGAUACGAAUGGACAUGAGGAUCACCCAUGUAGAAGGACAGGAGAAUAACGGCUGUAGGAUAUACAUUUAGUG | 39.9 | 30 |  |  |
| CCUUGACAUGAGGAUCACCCAUGUUAGGAUAUAACAUUAGACACUACAGUAUGUAGUGUUAGAAGGGAUAUGGG | 22.8 | 28.5 |  |  |
| CCUUUGAAGAUCCAAAAUUUCAACAUGAGGAUCACCCAUGUGCAGGAUAUCGUGCCAGUGAUGUACGAGAAGGGCAGACUCUGC | 176 | 177 |  |  |
| CGAAGAGGAAGUGAAAGGCGGGACAGAAGGGCACCGGGUCAGCGUCACAUGAGGAUCACCCAUGUGCAGGAUAUGUCGACCCAC | 6.54 | 30.4 |  |  |
| CGAGACCUCACAGGAUAUGCUGGACUUUGUCCAGCAGAAGGGUGAAAACAUGAGGAUCACCCAUGUAUGGUCUCCAAAUUUAAU |  |  | 176 | 13.9 |
| CGAGUGUAAGGAUAUUCGGCACUAGGGACCACCCUAGUGUAGAAGAAGGUACAUGAGGAUCACCCAUGUGGUUA | 369 | 428 |  |  |
| CGAUAAAGGUGAGGAUAUGAGAAUAGAAAGAAAUCAGAAGGCACACAUGAGGAUCACCCAUGUGAGUUCUCGAGAUUACAUGGU | 15.5 | 17.9 |  |  |
| CGAUAAUAUAGAGGAUAUGUUUAACAUGAGGAUCACCCAUGUGACAUGGGAUUAAUAUAUAACUUACAGAAGGCUAUACAAUCG | 34.1 | 46.9 |  |  |

| Sequence | apparent Kd [1] [nM] | apparent Kd [2] [nM] | apparent Kd [3] [nM] | apparent Kd [4] [nM] |
| --- | --- | --- | --- | --- |
| CGAUAUAUGAAGGGCGAAAGCCCACAUGAGGAUCACCCAUGUAGAAGGCGGGCCGCAACGCGGCCCGAGGAUAUAUAGUAUACA | 8.05 | 8.84 |  |  |
| CGAUAUAUGAAGGGCGAACGCGCACAUGAGGAUCACCCAUGUAGAAGGCGGUCCGCAACGCGGAUCGAGGAUAUAUAGUAUACG | 27.5 | 30.7 |  |  |
| CGAUGACAAAGUCAUCGAUUACGAACAUGAGGAUCACCCAUGUAGGAUAUGCUACUCAAAGAGUAGCAGAAGGACAUGUGUCUU | 35.6 | 155 |  |  |
| CGAUGGCAUGUAGGAUAUCGAGCUCAAAGAGCUCGAGAAGGACAUGAGGAUCACCCAUGUCCUCACAGACAGUGAGGGCUAUCG | 22.3 | 54.7 |  |  |
| CGCAAACAUGAGGAUCACCCAUGUCAAUGUGAUCAAGGAUAUGGGUUCCUAAACGGAACACCAGAAGGUGAGUAGA |  |  | 85.2 | 23.8 |
| CGCAAGUAUACAUGAGGAUACAUGAGGAUCACCCAUGUUAUCAGAAGGUACUAUUAGAGAUAGAGUAAGGAUAUGAAAUUUGUG |  |  | 7.88 | 17.3 |
| CGCAAGUAUACAUGAGGAUCACCCAUGUUUGAUAGGGUUUUCAGAAGGUACAAUUAGAGAUAGAGUAAGGAUAUGAAAUUUGCG |  |  | 125 | 24.7 |
| CGCAAGUCAGGAUAUUCGACUGGUAAAUCAGUGGAUCAGUAGGAGAAGGGACAUGAGGAUCACCCAUGUAUGUA | 43.2 | 51.2 |  |  |
| CGCAUGUAAGGAUAUUAGUAGUAGUCAGAAUAGACUAUUACUGAGAAGGUACAUGAGGAUCACCCAUGUAAGCG | 62.9 | 419 |  |  |
| CGCCGCACCGGCCUGCGGCAGGGUCAGGAUAUACAUGAGGAUCACCCAUGUGAACGGUGCCCAAUGUAGAAGGGACGAAAAGAA | 17.8 | 39.5 |  |  |
| CGCCUCGUGUCGAACAUGAGGAUCACCCAUGUAAUGGGCACCGAGGAUAUCCCGCUGGCGUUAUGGGAGAAGGCGGUGGAUUUA | 45 | 131 |  |  |
| CGCCUGUGAGGAUAUCCAUCUGGAUCAGACUAGAUCCUGAUGGAGAAGGCACAUGAGGAUCACCCAUGUCGGCG | 23.1 | 22.4 |  |  |
| CGCGAACAUGAGGAUCACCCAUGUGGGUGGAACGUAGGAUAUACGCAGGUCUUUAAAACGGUAGAAGGACGUUCGC |  |  | 452 | 159 |
| CGCGAUAGCAUAGGAUAUUGAUACAUGAGGAUCACCCAUGUCAACCAUGAAGCUCGAAUUGUUGACAAGAAGGAUGAGGUCGCG |  |  | 81.3 | 55.3 |
| CGCUAAUUAAUUAUAUUAAUUGUACAGGAUAUGUAACAUGAGGAUCACCCAUGUAUUGGGUUUAAACAGAAGGGUAUAUUAGCG | 425 | 112 |  |  |
| CGCUACAGCCAGAAGGACAUGAGGAUCACCCAUGUAGGAUAUGGGAGACGCAGUCCCGUGUAGAGAAACUACGCUACUGUAGCG |  |  | 430 | 183 |
| CGCUACUACCAGAAGGACAUGAGGAUCACCCAUGUAGGAUAUGGGUUACAAGUACCAGUGUAAAGAAACUACGCUACAGUAGCG |  |  | 57.8 | 8.73 |
| CGCUACUACCAGAAGGACAUGAGGAUCACCCAUGUAGGAUAUGGGUUACACGUUCCUGUGUAUUGUUACUACGCUACGUAUGCG |  |  | 168 | 11.9 |
| CGCUACUGCCAGAAGGACAUGAGGAUCACCCAUGUAGGAUAUGGGUGACGAGGACCAGUGUAGAGAAACUACGCUACAGUAGCG |  |  | 89.4 | 47.5 |
| CGCUAUGACAUAGGAUAUUGGUACAUGAGGAUCACCCAUGUCAACUAUGGAAUAGAAUUAGUUGACAAGAAGGAUGUGGUAGCG |  |  | 47.2 | 10.3 |
| CGCUCAAGAGAGAAGGAUAGAGUCAGAAGGCGUUACAUGAGGAUCACCCAUGUAUAGUAGUGUAACGAGGAUAUGAAAUGAGCG | 194 | 250 |  |  |
